Our source for the MIC and CC50 values is ChEMBL document CHEMBL1817648, “Synthesis and in vitro antibacterial activity of a series of novel gatifloxacin derivatives” (Eur J Med Chem, 2011).

As a reminder, the MIC is the smallest concentration in the dilution series that meets the test's criterion for growth inhibition. What is called CC50 is the concentration at which the toxic effect on the cells reaches its halfway point.

Structures are written as SMILES. Values after ≈ are worked out from the molar mass of the structure shown. Some results are limits rather than exact numbers.

The subject of data set [1] is Pseudomonas aeruginosa. Kind of data set: Antibacterial activity against Pseudomonas aeruginosa 09-33 after 18 to 24 hrs by NCCLS M100-S11 two fold serial dilution method. The format is functional.
For data set [2], the system named is Pseudomonas aeruginosa. Kind of data set: Antibacterial activity against Pseudomonas aeruginosa 09-32 after 18 to 24 hrs by NCCLS M100-S11 two fold serial dilution method. It is filed as functional.
Data set [3] has as its system Enterococcus faecalis. Kind of data set: Antibacterial activity against Enterococcus faecalis 08-12 after 18 to 24 hrs by NCCLS M100-S11 two fold serial dilution method. It is filed as functional.
The test system of data set [4] is Klebsiella pneumoniae. Kind of data set: Antibacterial activity against Klebsiella pneumoniae 09-23 after 18 to 24 hrs by NCCLS M100-S11 two fold serial dilution method. It is filed as functional.
In data set [5] the test system is Streptococcus pneumoniae. Kind of data set: Antibacterial activity against Streptococcus pneumoniae 08-2 after 18 to 24 hrs by NCCLS M100-S11 two fold serial dilution method. It is filed as functional.
Data set [6] deals with Pseudomonas aeruginosa. Kind of data set: Antibacterial activity against Pseudomonas aeruginosa 09-34 after 18 to 24 hrs by NCCLS M100-S11 two fold serial dilution method. The format is functional.
The test system of data set [7] is Pseudomonas aeruginosa. Kind of data set: Antibacterial activity against Pseudomonas aeruginosa ATCC 27853 after 18 to 24 hrs by NCCLS M100-S11 two fold serial dilution method. The format is functional.
In data set [8] the test system is Enterococcus faecium. Kind of data set: Antibacterial activity against Enterococcus faecium 08-2 after 18 to 24 hrs by NCCLS M100-S11 two fold serial dilution method. It is filed as functional.
Data set [9] has as its system Staphylococcus epidermidis. Kind of data set: Antibacterial activity against methicillin-sensitive Staphylococcus epidermidis 09-3 after 18 to 24 hrs by NCCLS M100-S11 two fold serial dilution method. The format is functional. Put shortly:
(§1)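 Two-fold serial dilution in agar medium. MIC read as the lowest concentration giving complete inhibition of bacterial growth after incubation at 35 °C for 18–24 h.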

The test system of data set [10] is Staphylococcus aureus. Kind of data set: Antibacterial activity against Staphylococcus aureus ATCC 25923 after 18 to 24 hrs by NCCLS M100-S11 two fold serial dilution method. It is filed as functional. The note with it: ATCC25923.
Data set [11] has as its system Staphylococcus epidermidis. Kind of data set: Antibacterial activity against methicillin-resistant Staphylococcus epidermidis 09-4 after 18 to 24 hrs by NCCLS M100-S11 two fold serial dilution method. The format is functional. Put shortly:
as §1

The test system of data set [12] is Escherichia coli. Kind of data set: Antibacterial activity against Escherichia coli 08-21 after 18 to 24 hrs by NCCLS M100-S11 two fold serial dilution method. It is filed as functional.
In data set [13] the test system is Klebsiella pneumoniae. Kind of data set: Antibacterial activity against Klebsiella pneumoniae 09-22 after 18 to 24 hrs by NCCLS M100-S11 two fold serial dilution method. It is filed as functional.
Data set [14] has as its system Staphylococcus aureus. Kind of data set: Antibacterial activity against methicillin-resistant Staphylococcus aureus 08-1 after 18 to 24 hrs by NCCLS M100-S11 two fold serial dilution method. The format is functional. Put shortly: as §1
The test system of data set [15] is Enterococcus faecalis. Kind of data set: Antibacterial activity against Enterococcus faecalis 08-10 after 18 to 24 hrs by NCCLS M100-S11 two fold serial dilution method. The format is functional.
Data set [16] deals with Staphylococcus epidermidis. Kind of data set: Antibacterial activity against methicillin-sensitive Staphylococcus epidermidis 09-6 after 18 to 24 hrs by NCCLS M100-S11 two fold serial dilution method. It is filed as functional. Put shortly:
as §1

The test system of data set [17] is Streptococcus pneumoniae. Kind of data set: Antibacterial activity against Streptococcus pneumoniae 08-4 after 18 to 24 hrs by NCCLS M100-S11 two fold serial dilution method. It is filed as functional.
Data set [18] deals with Enterococcus faecium. Kind of data set: Antibacterial activity against Enterococcus faecium 08-7 after 18 to 24 hrs by NCCLS M100-S11 two fold serial dilution method. It is filed as functional.
Data set [19] deals with Escherichia coli. Kind of data set: Antibacterial activity against Escherichia coli ATCC 25922 after 18 to 24 hrs by NCCLS M100-S11 two fold serial dilution method. The note with it: ATCC25922. It is filed as functional.
Data set [20] deals with Staphylococcus aureus. Kind of data set: Antibacterial activity against methicillin-sensitive Staphylococcus aureus 08-1 after 18 to 24 hrs by NCCLS M100-S11 two fold serial dilution method. It is filed as functional.
The test system of data set [21] is Escherichia coli. Kind of data set: Antibacterial activity against Escherichia coli 08-22 after 18 to 24 hrs by NCCLS M100-S11 two fold serial dilution method. The format is functional.
Data set [22] is described as follows: Cytotoxicity against african green monkey Vero cells after 72 hrs by MTT assay. The format is cell-based. The note with it: chlorocebus sabaeus. In a few lines: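 Vero cells were kept in Minimum Essential Medium with Earle's salts plus 10% fetal bovine serum at 37 °C under 5% CO₂. Cells were seeded at 1 × 10⁴ per well and allowed to recover 24 h. Medium was then replaced with assay medium containing compound or no drug, and cells were exposed for 72 h. CC₅₀ is the 50% cellular cytotoxic concentration.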
For orientation: Formazan colour is commonly taken as a measure of viable cells.

Regarding `CCOC(=O)CN1CCN(c2c(F)cc3c(=O)c(C(=O)O)cn(C4CC4)c3c2OC)CC1C` (stereo not given), the MIC in the data set with Pseudomonas aeruginosa [1], against Pseudomonas aeruginosa [2], in the data set with Enterococcus faecalis [3], with Klebsiella pneumoniae [4], in the data set on Streptococcus pneumoniae [5] and in the data set with Pseudomonas aeruginosa [6] was more than 128 µg/mL in each case. The minimal inhibitory concentration (MIC) with Pseudomonas aeruginosa [7] was 128 µg/mL (≈ 277 µM); in the data set with Enterococcus faecium [8], more than 128 µg/mL; in data set [9], 4 µg/mL (≈ 8.67 µM); in the data set with Staphylococcus aureus [10] it was 4 µg/mL (≈ 8.67 µM); in [11], 4 µg/mL (≈ 8.67 µM); against Escherichia coli [12] it was more than 128 µg/mL. Also, the MIC against Klebsiella pneumoniae [13] was more than 128 µg/mL; in the data set with Staphylococcus aureus [14], more than 128 µg/mL; with Enterococcus faecalis [15], more than 128 µg/mL; in data set [16], 4 µg/mL (≈ 8.67 µM); in the data set on Streptococcus pneumoniae [17], 4 µg/mL (≈ 8.67 µM); in the data set on Enterococcus faecium [18], more than 128 µg/mL. Besides, the MIC in the data set on Escherichia coli [19] was 128 µg/mL (≈ 277 µM); against Staphylococcus aureus [20], 4 µg/mL (≈ 8.67 µM); with Escherichia coli [21], more than 128 µg/mL. In [22], this compound returned a half-maximal cytotoxic concentration (CC50) at 72 h of 1000 µg/mL (≈ 2170 µM).
Take `CCOC(=O)CCN1CCN(c2c(F)cc3c(=O)c(C(=O)O)cn(C4CC4)c3c2OC)CC1C` (stereo not given): the minimal inhibitory concentration (MIC) against Pseudomonas aeruginosa [1], against Pseudomonas aeruginosa [2], against Enterococcus faecalis [3], in the data set on Klebsiella pneumoniae [4], with Streptococcus pneumoniae [5] and against Pseudomonas aeruginosa [6] was more than 128 µg/mL throughout. For the same compound, the MIC in the data set on Pseudomonas aeruginosa [7] is 128 µg/mL (≈ 269 µM); against Enterococcus faecium [8] it was more than 128 µg/mL; in data set [9], more than 128 µg/mL; in the data set with Staphylococcus aureus [10], 128 µg/mL (≈ 269 µM); in data set [11] it was more than 128 µg/mL; in the data set on Escherichia coli [12] it was more than 128 µg/mL. Besides, the MIC is more than 128 µg/mL against Klebsiella pneumoniae [13]; more than 128 µg/mL against Enterococcus faecalis [15]; more than 128 µg/mL in data set [16]; more than 128 µg/mL in the data set with Streptococcus pneumoniae [17]; more than 128 µg/mL in the data set on Enterococcus faecium [18]; 128 µg/mL (≈ 269 µM) against Escherichia coli [19]. Also, the MIC with Staphylococcus aureus [20] and against Escherichia coli [21] was more than 128 µg/mL in each case.
Consider `COc1c(N2CCNC(C)C2)c(F)cc2c(=O)c(C(=O)O)cn(C3CC3)c12` (stereo not given) [GATIFLOXACIN], for which the minimum inhibitory concentration (MIC) in the data set on Pseudomonas aeruginosa [1] came to 4 µg/mL (≈ 10.7 µM); against Pseudomonas aeruginosa [2], 8 µg/mL (≈ 21.3 µM); against Enterococcus faecalis [3], 2 µg/mL (≈ 5.33 µM); against Klebsiella pneumoniae [4] it was 2 µg/mL (≈ 5.33 µM); with Streptococcus pneumoniae [5], 4 µg/mL (≈ 10.7 µM); in the data set with Pseudomonas aeruginosa [6], 1 µg/mL (≈ 2.66 µM). Further, the minimal inhibitory concentration (MIC) against Pseudomonas aeruginosa [7] amounted to 1 µg/mL (≈ 2.66 µM); against Enterococcus faecium [8] it was 2 µg/mL (≈ 5.33 µM); in data set [9], 0.25 µg/mL (≈ 0.666 µM); with Staphylococcus aureus [10], 0.125 µg/mL (≈ 0.333 µM); in [11] it was 0.25 µg/mL (≈ 0.666 µM); with Escherichia coli [12], 4 µg/mL (≈ 10.7 µM). Also, the MIC against Klebsiella pneumoniae [13] was determined as 0.125 µg/mL (≈ 0.333 µM); with Staphylococcus aureus [14], 0.125 µg/mL (≈ 0.333 µM); with Enterococcus faecalis [15], 4 µg/mL (≈ 10.7 µM); in [16], 8 µg/mL (≈ 21.3 µM); with Streptococcus pneumoniae [17] it was 0.25 µg/mL (≈ 0.666 µM); against Enterococcus faecium [18] it was 4 µg/mL (≈ 10.7 µM). The minimal inhibitory concentration (MIC) in the data set with Escherichia coli [19] came out at 2 µg/mL (≈ 5.33 µM); against Staphylococcus aureus [20] it was 0.06 µg/mL (≈ 0.16 µM); in the data set with Escherichia coli [21], 4 µg/mL (≈ 10.7 µM).
In the case of `C[C@H]1COc2c(N3CCN(C)CC3)c(F)cc3c(=O)c(C(=O)O)cn1c23.C[C@H]1COc2c(N3CCN(C)CC3)c(F)cc3c(=O)c(C(=O)O)cn1c23.O` [LEVOFLOXACIN], the MIC in the data set on Pseudomonas aeruginosa [1] was found to be 8 µg/mL; in the data set on Pseudomonas aeruginosa [2], 16 µg/mL; in the data set on Enterococcus faecalis [3] it was 8 µg/mL; in the data set on Klebsiella pneumoniae [4], 8 µg/mL; in the data set on Enterococcus faecium [8], 4 µg/mL; in data set [9], 0.06 µg/mL. Also, the minimal inhibitory concentration (MIC) against Staphylococcus aureus [10] was found to be 0.25 µg/mL; in data set [11], 0.5 µg/mL; against Escherichia coli [12], 8 µg/mL; against Klebsiella pneumoniae [13], 16 µg/mL; against Staphylococcus aureus [14] it was 0.06 µg/mL; against Enterococcus faecalis [15] it was 8 µg/mL. The MIC in data set [16] came out at 2 µg/mL; against Enterococcus faecium [18], 8 µg/mL; with Escherichia coli [19] it was 2 µg/mL; against Staphylococcus aureus [20], 0.25 µg/mL; in the data set with Escherichia coli [21] it was 4 µg/mL.
